SENP1 inh – human SENP1 catalytic domain inhibitors, primary screen, biochemical, FRET, uHTS | Sentrin-specific protease 1 (Homo sapiens), Q9P0U3 | recombinant SENP1 catalytic domain, CyPet-SUMO1-YPet FRET cleavage | inhibition, % at 10 µM | hit rate 0.21% among 360,000 | AID 624204, 2012;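 active means inhibition at least 30% at 10 µM, raw YFP signal under a set limit, fluorescence ratio 0.5 to 1.5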
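material = recombinant human SENP1 catalytic domain, His6-tagged | quantity = 20 pM enzyme | reagent = 25 nM SUMO1 FRET substrate | compound dosing = 10 µM single point, 0.5% DMSO | timing = 50 min enzyme reaction, room temperature, light-protected | detection = FRET, CFP and YFP emission | control set = no-enzyme low, enzyme-DMSO high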
MT1-MMP act inh – blockers of MT1-MMP proenzyme processing, primary screen, HT1080 RFP-PRO-GFP cells, GFP/RFP fluorescence | GFP/RFP ratio fluorescence, overnight; percent of plate control window, DMSO zero | GFP/RFP ratio change, % at 20 µM | hit rate 0.061% among 360,000 | Matrix metalloproteinase-14 (Homo sapiens), P50281;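 active means GFP/RFP ratio change of at least 30% with cell ATP level not reduced by more than half and red fluorescence within 50% of control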
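Compound: 20 µM single dose, 1% DMSO / System: HT1080 RFP-PRO-GFP cells / Controls: DMSO and RFP-L50D-GFP cell wells / Read-out basis: GFP/RFP fluorescence ratio / Schedule: overnight compound exposure at 37 °C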
DAGLB inh – DAGLB lipase inhibitors, primary screen, biochemical, fluorescence, HTS; Diacylglycerol lipase-beta (Homo sapiens), Q8NCG7; HEK293T DAGLB membrane lysate, EnzChek fluorogenic substrate; inhibition, % at 5.17 µM; hit rate 0.059% among 340,000; AID 504411, 2011; in the data active means inhibition above about 34%
Myeloid diff 2 – induction of myeloid progenitor differentiation, primary screen, cell-based, flow cytometry, MLPCN library. ER-HoxA9 myeloid progenitors, lysozyme-GFP differentiation. calls only at 10 µM. hit rate 1% among 360,000;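 active means normalized GFP-positive differentiation at or above the plate's own cutoff, the solvent-only control mean plus 3 SD; inconclusive means no clear call, values can overlap the other calls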;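 further: cells exposed to compound for four days before flow analysis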
MIN6 prolif – inducers of MIN6 beta-cell proliferation, primary screen, ATP luminescence, uHTS; MIN6 cells proliferation, ATPlite luminescence, 48 h; cells starved in 0.2% serum; 100% = growth in 10% serum; AID 2380, 2010; hit rate 0.29% among 330,000; proliferation, % at 10 µM;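 active means compounds whose signal lies at least 3.5 SD above the mean of all wells on their plate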
NRP1-CendR mod – modulators of CendR peptide binding to NRP-1, primary screen, biochemical, fluorescence polarization, uHTS; Neuropilin-1 (Homo sapiens), O14786; FAM-RPARPAR peptide binding to NRP-1; inhibition, % at 25 µM; hit rate 0.85% among 360,000; AID 602438, 2012;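 active means inhibition or corrected inhibition above about 18%, plus a signal ratio from 0.5 to 1.5, limit read from the data, passing the limit was not always enough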
Target sequence (O14786 whole entry, looked up): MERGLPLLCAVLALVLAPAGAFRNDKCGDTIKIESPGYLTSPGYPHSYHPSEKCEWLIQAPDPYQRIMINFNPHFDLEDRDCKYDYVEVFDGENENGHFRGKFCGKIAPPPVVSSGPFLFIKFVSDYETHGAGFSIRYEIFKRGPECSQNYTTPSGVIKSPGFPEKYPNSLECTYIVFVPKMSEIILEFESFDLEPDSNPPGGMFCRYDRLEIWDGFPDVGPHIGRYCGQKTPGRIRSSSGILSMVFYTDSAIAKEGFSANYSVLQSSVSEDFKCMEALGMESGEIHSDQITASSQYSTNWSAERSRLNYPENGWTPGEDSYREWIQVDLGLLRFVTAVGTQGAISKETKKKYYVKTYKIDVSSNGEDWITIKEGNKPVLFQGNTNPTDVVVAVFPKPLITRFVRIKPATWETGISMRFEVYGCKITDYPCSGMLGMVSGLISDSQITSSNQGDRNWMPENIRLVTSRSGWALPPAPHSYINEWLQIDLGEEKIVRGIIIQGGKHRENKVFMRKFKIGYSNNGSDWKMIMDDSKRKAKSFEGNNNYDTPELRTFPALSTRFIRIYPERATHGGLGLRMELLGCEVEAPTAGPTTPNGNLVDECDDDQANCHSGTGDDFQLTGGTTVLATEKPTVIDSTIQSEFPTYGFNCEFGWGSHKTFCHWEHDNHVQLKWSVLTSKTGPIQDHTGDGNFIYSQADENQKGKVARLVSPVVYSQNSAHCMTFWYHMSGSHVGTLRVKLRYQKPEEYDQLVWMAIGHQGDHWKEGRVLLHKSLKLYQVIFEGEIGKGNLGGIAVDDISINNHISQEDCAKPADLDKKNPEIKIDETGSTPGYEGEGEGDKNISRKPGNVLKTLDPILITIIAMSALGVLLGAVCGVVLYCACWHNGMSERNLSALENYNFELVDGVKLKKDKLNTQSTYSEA
Each line names hits and unclear results; the compound was inactive in the other large screens. This is a sample that favours compounds with a hit; in the whole collection about 2.4% have one here.

CCN1C(=O)/C(=C/c2cccs2)N(C)C1=S	none
Cc1c(Br)c([N+](=O)[O-])nn1CC(=O)NCc1cccs1	NRP1-CendR mod 25
Cc1c2cc[n+](CCN3CCCCC3)cc2c(C)c2c1[nH]c1ccc(O)cc12	Myeloid diff 2 inconclusive, NRP1-CendR mod 34 (no result: MIN6 prolif)
O=C(NCc1ccc(Cl)nc1)c1csc([C@@H]2C[C@H](O)[C@@H](CO)O2)n1	none (no result: DAGLB inh, MIN6 prolif)
COc1cc(C2C(C#N)=C(C)NC3=C2C(=O)c2ccccc23)cc(OC)c1OC (stereo unspecified)	Myeloid diff 2 active
O=C1NC(Cc2ccccc2)c2nc3cc(F)ccc3c(=O)n2-c2cc(Cl)ccc21 (stereo unspecified)	none (no result: SENP1 inh, MT1-MMP act inh, DAGLB inh, Myeloid diff 2, NRP1-CendR mod)
COc1cc(/C=C2/SC(=O)NC2=O)ccc1OC(=O)c1ccco1	none
O=C(c1ccco1)N1CCN(S(=O)(=O)c2ccccc2[N+](=O)[O-])CC1	none
Fc1cnc(N2CCOCC2)nc1N1CCOCC1	NRP1-CendR mod 21.0
O=C(CNC(=O)c1nc[nH]c1C(=O)N1CCN(c2ccccc2)CC1)OCc1ccccc1	none
Cc1cc(C)c(C(=O)/C=C/c2ccco2)c(=O)[nH]1	Myeloid diff 2 active
COc1cc(O)c(C(CC(=O)N2CCCCC2)c2ccc(N(C)C)cc2)c(OC)c1 (stereo unspecified)	none
Cc1cc2cc(CNC(=O)c3ccc(S(=O)(=O)N4CCCC4)cc3)ccc2n1C	NRP1-CendR mod 25.7
CN1CCCC1CCNc1ccc2sc3ccccc3c(=O)c2c1 (stereo unspecified)	Myeloid diff 2 active
CSCCC(NS(=O)(=O)c1ccccc1F)C(=O)N1CCCCCCC1 (stereo unspecified)	NRP1-CendR mod 27
CC(C)n1nccc1NC(=O)COC(=O)c1ccc(NC(N)=O)cc1	NRP1-CendR mod 24
COc1ccc(/C=C/C(=O)c2ccc(NC3=NCCCS3)cc2)cc1OC	none
CCCCNc1nc(NCc2ccccc2)nc2ccccc12	Myeloid diff 2 active (no result: DAGLB inh, MIN6 prolif)
COc1ccc(/C=C/C(=O)OC2CCCN(C)C2)cc1 (stereo unspecified)	none
Cc1ccccc1NS(=O)(=O)c1ccc(F)cc1	none
CCOC(=O)Oc1ccc(/C=C2\N=C(C)OC2=O)cc1	none
COc1ccc(C(=O)NNC(=O)C2CCCN(C3CC(=O)N(c4ccccc4)C3=O)C2)cc1 (stereo unspecified)	none
NNC(=O)c1ccc(COc2cccc3cccnc23)cc1	Myeloid diff 2 active
O=C(CCCN=C1NS(=O)(=O)c2ccccc21)OCc1cc([N+](=O)[O-])cc2c1OCOC2	Myeloid diff 2 active
Cc1c(CCC(=O)NCCCn2ccnc2)c(=O)oc2c(C)c3oc4c(c3cc12)CCCC4	Myeloid diff 2 active
O=C1OC(c2ccccc2)(c2ccccc2)c2ccccc21	none (no result: MIN6 prolif)
O=C(Nc1nc2ccccc2[nH]1)Nc1ccccc1F	none
O=C(CCN1CCN(c2ccc(F)cc2)CC1)Nc1ccccc1F	none
CC(OC(=O)C1CCC1)C(=O)Nc1cc(Cl)cc(Cl)c1 (stereo unspecified)	none
O=C(Nc1cccc(C(F)(F)F)c1)c1cccc(NS(=O)(=O)c2ccc(Br)c(C(=O)O)c2)c1	none
CCOc1ccccc1CN1CCCC(CNC(=O)Cc2ccc(OC)cc2)C1 (stereo unspecified)	none
Cc1cc(C)c(S(=O)(=O)N2CCN(C(=O)N3CCCCC3)CC2)c(C)c1	Myeloid diff 2 active
O=C(NNC1=NCCC1)c1ccc(Br)cc1	none
CC1CCCN(C(=O)c2cc3c(-c4ccc(Cl)cc4)nn(C)c3s2)C1 (stereo unspecified)	Myeloid diff 2 active
CCOc1ccc(Nc2ccc(N)c(S(=O)(=O)O)c2)cc1	NRP1-CendR mod 39.5 (no result: MIN6 prolif)
CC(Oc1ccccc1)C(=O)NC1=NCCS1 (stereo unspecified)	NRP1-CendR mod 33
C=CCNC(=O)/C(=C/c1cccc([N+](=O)[O-])c1)NC(=O)c1ccccc1	none
Oc1ccc(-c2nccc(-c3ccc(Cl)cc3)n2)cc1	none
